Like-named read-outs stand apart in the source and are kept apart here.
What was measured:
[1] = target: T1, human norepinephrine transporter (hNET) (Homo sapiens, UniProt P23975); test: Saturation transport kinetics assays with intact C6-hNET cells; type: cell-based; conditions: for Km / Vmax: intact C6-hNET cells, 5 min, 37 °C, mean ± SD, n = 4 or 5
[2] = target: T1, human norepinephrine transporter (hNET); test: Competitive inhibition of [^3H]mazindol binding to C6-hNET cell membranes
How it was run: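 Rat C6 glioma cells stably expressing human NET were Dounce-homogenized, and membranes were pelleted at 100,000 × g and resuspended in 50 mM Tris, 120 mM NaCl, 5 mM KCl, pH 7.4. Each assay used 70–100 μg protein. Radioligand was [3H]mazindol, with desipramine defining nonspecific binding. Ten inhibitor concentrations were run in quadruplicate and normalized to % specific binding. A one-site competition fit gave IC50, converted to Ki by Cheng-Prusoff using the mean saturation KD.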

[3] = earlier studies, reference not given; cited from earlier work
[4] = tested on: norepinephrine transporter (NET); conditions: isolated rat heart, cited from earlier work
[5] = tested on: norepinephrine transporter (NET); test: NET transport kinetics / neuronal uptake in isolated perfused rat hearts; conditions: isolated rat heart, ratio of Vmax and Km estimates
[6] = target: T1, human norepinephrine transporter (hNET); test: Saturation binding assays with [^3H]mazindol and C6-hNET membranes; conditions: C6-hNET cell membranes, n = 4
How it was run: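 The membranes were C6-hNET cell membranes, 100,000 × g pellets in 50 mM Tris/120 mM NaCl/5 mM KCl, pH 7.4, from different batches. Protein was measured by Lowry with BSA standards. Eight [3H]mazindol concentrations (0.25–25 nM) were tested, with specific binding in triplicate at each. A one-site binding nonlinear fit gave KD (nM) and Bmax (fmol/mg protein).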

[7] = [^3H]mazindol, homogenized C6-hNET cell membranes, Cheng-Prusoff, mean ± SD, n = 4 or 5

T1 sequence (P23975 whole entry): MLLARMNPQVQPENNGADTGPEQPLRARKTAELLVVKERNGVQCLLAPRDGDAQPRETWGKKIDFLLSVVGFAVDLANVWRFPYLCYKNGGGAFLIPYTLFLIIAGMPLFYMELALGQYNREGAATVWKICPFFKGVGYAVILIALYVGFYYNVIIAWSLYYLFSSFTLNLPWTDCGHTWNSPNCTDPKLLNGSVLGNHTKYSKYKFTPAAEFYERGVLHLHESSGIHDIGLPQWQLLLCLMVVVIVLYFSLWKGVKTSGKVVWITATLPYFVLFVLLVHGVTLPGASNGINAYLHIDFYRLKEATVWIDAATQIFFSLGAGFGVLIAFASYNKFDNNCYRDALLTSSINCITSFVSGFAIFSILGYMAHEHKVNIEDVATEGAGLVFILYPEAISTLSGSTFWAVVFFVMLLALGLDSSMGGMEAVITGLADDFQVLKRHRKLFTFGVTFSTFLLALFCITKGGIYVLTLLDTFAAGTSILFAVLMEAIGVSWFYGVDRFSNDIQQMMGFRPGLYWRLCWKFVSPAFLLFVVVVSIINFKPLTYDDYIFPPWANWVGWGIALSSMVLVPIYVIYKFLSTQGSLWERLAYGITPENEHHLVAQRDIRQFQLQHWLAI

Q: What does the source list for `N=C(N)NCC(O)c1cccc(O)c1` (single isomer, unassigned; (-)) [GMO, (−)-N-[^11C]guanyl-meta-octopamine]?
A: Km [1]: 4.43 ± 0.31 µM; Ki [2, 7]: 20.3 ± 2.5 µM

Q: What does the source list for `N=[11C](N)NCC(O)c1cccc(O)c1` (single isomer, unassigned; (-)) [GMO, (−)-N-[^11C]guanyl-meta-octopamine]?
A: Km increase relative to MHPG ([1]; C6-hNET cells, comparator MHPG): 6 fold; Vmax decrease relative to MHPG ([1]; C6-hNET cells, comparator MHPG): 30%; Vmax/Km ratio slower than for MHPG ([1]; C6-hNET cells, comparator MHPG): ~ 9 times slower; Vmax [1]: 5.57 ± 0.30 pmol/min/mg protein

Q: With `N=C(N)NCCc1ccc(F)c(O)c1` [4F-MHPG, [^11C]4-fluoro-meta-hydroxyphenethylguanidine] as the compound, how does the “Km increase relative to MHPG” value ([1]; C6-hNET cells, comparator MHPG) read?
A: 5 fold

Q: And the Km [1]?
A: 2.57 ± 0.35 µM

Q: What about the Vmax [1] of the same compound?
A: 7.46 ± 0.64 pmol/min/mg protein

Q: What about the Ki [2, 7] of the same compound?
A: 5.6 ± 0.5 µM

Q: Which results are given for `N=C(N)NCCc1cc(O)ccc1F` [6F-MHPG, [^11C]6-fluoro-meta-hydroxyphenethylguanidine]?
A: Km [1]: 2.86 ± 0.43 µM; Ki [2, 7]: 17.7 ± 0.5 µM

Q: With `N=[11C](N)NCCc1cc(O)ccc1F` [6F-MHPG, [^11C]6-fluoro-meta-hydroxyphenethylguanidine] as the compound, how does the “Km increase relative to MHPG” value ([1]; C6-hNET cells, comparator MHPG) read?
A: ~ 5 fold

Q: What about the “Vmax decrease relative to MHPG” value ([1]; C6-hNET cells, comparator MHPG) of the same compound?
A: ~ 50%

Q: And the “Vmax/Km as percentage of the value for MHPG” value ([1]; C6-hNET cells, comparator MHPG)?
A: ~ 12%

Q: What about the Vmax [1] of the same compound?
A: 4.06 ± 0.66 pmol/min/mg protein

Q: With `CNC[C@H](O)c1ccc(O)c(O)c1` [EPI, [^11C]-(−)-epinephrine] as the compound, how does the “Km increase relative to NE” value ([1]; C6-hNET cells, comparator NE) read?
A: 11 fold

Q: What about the Ki [2] of the same compound?
A: 68.4 ± 7.6 µM

Q: What about the “log P” value [3] of the same compound?
A: −1.30

Q: Which Km ([4]; ref Raffel et al. [16]) does the source give for `NC(N)=NCc1cccc(Br)c1` [MBBG, [^76Br]-meta-bromobenzylguanidine] here?
A: 0.11 ± 0.03 µM

Q: Which results are given for `NC(N)=NCc1cccc([76Br])c1` [MBBG, [^76Br]-meta-bromobenzylguanidine]?
A: Vmax ([4]; ref Raffel et al. [16]): 0.33 ± 0.10 nmol/min/g wet; Vmax/Km ratio ([5]; ref Raffel et al. [16]): 3.0 ± 1.2 ml/min/g wet

Q: Which Km [1] does the source give for `N=C(N)NCCc1cccc(O)c1` [MHPG, [^11C]meta-hydroxyphenethylguanidine] here?
A: 0.73 ± 0.2 µM

Q: What about the Ki [2, 7] of the same compound?
A: 4.9 ± 0.5 µM

Q: Which “Vmax relative to PHPG” value ([1]; C6-hNET cells, comparator PHPG) does the source give for `N=[11C](N)NCCc1cccc(O)c1` [MHPG, [^11C]meta-hydroxyphenethylguanidine] here?
A: 2.4 times higher

Q: And the Vmax [1]?
A: 7.83 ± 1.73 pmol/min/mg protein

Q: For `N=C(N)NCc1cccc(I)c1` [MIBG, [^131I]metaiodobenzylguanidine], which Km ([4]; ref DeGrado et al. [15]) is on record?
A: 0.052 µM

Q: Which Vmax ([4]; ref DeGrado et al. [15]) does the source give for `N=C(N)NCc1cccc([131I])c1` [MIBG, [^131I]metaiodobenzylguanidine] here?
A: 0.23 nmol/min/g wet

Q: What about the Vmax/Km ratio ([5]; ref DeGrado et al. [15]) of the same compound?
A: 4.4 ml/min/g wet

Q: What does the source list for `NC[C@H](O)c1ccc(O)c(O)c1` [NE, [^3H]-(−)-norepinephrine]?
A: Km ([4]; ref Iversen [14]): 0.27 µM; Vmax ([4]; ref Iversen [14]): 1.18 ± 0.12 nmol/min/g wet

Q: With `N=C(N)NCCc1ccc(O)cc1` [PHPG, [^11C]para-hydroxyphenethylguanidine] as the compound, how does the Km [1] read?
A: 0.52 ± 0.06 µM

Q: And the Ki [2, 7]?
A: 1.9 ± 0.2 µM

Q: With `N=[11C](N)NCCc1ccc(O)cc1` [PHPG, [^11C]para-hydroxyphenethylguanidine] as the compound, how does the Vmax [1] read?
A: 3.31 ± 0.40 pmol/min/mg protein

Q: With `OC1(c2ccc(Cl)cc2)c2ccccc2C2=NCCN21` (stereo not drawn) [[^3H]mazindol, [4′-^3H]Mazindol] as the compound, how does the Bmax [6] read?
A: 457 ± 31 fmol/mg protein

Q: What about the Kd [6] of the same compound?
A: 0.0012 µM

Q: Which Km [1] does the source give for [^3H]dopamine [DA] here?
A: 0.24 ± 0.04 µM

Q: What about the Vmax [1] of the same compound?
A: 2.91 ± 0.47 pmol/min/mg protein

Q: What about the Km ([4]; ref Hellmann et al. [11]) of the same compound?
A: 0.69 µM

Q: What about the Vmax ([4]; ref Hellmann et al. [11]) of the same compound?
A: 1.45 nmol/min/g wet

Q: And the Vmax/Km ratio ([5]; ref Hellmann et al. [11])?
A: 2.10 ml/min/g wet

Q: For [^11C]-(−)-meta- hydroxyephedrine, which Km [1] is on record?
A: 0.48 ± 0.08 µM

Q: And the Vmax [1]?
A: 5.43 ± 0.71 pmol/min/mg protein

Q: What about the Ki [2, 7] of the same compound?
A: 43.2 ± 1.8 µM

Q: And the “log P” value [3]?
A: 0.3
